Active and inactive are the calls of the source. No cut-off for these calls is given here.
What was measured:
[1] = target: Signal transducer and activator of transcription 3 (Homo sapiens) (UniProt P40763); assay: Inhibition of phosphorylated STAT3 expression in human A549 cells measured at 50 uM by Western blot analysis; format: cell-based
How it was run: (§1)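 A549 cells were treated with 50 μM compound or DMSO and lysed in RIPA buffer; lysates were spun at 17 000g for 15 min at 4 °C and protein was measured by Bradford assay. 35 μg of protein was run on SDS-PAGE and semidry-transferred to nitrocellulose, then blocked 1 h in 5% BSA/TBS-0.1% Tween-20. Blots were probed overnight at 4 °C with anti-phospho-STAT3 and anti-STAT3 (1:1000) plus β-actin (1:20 000) as loading control, followed by secondary antibodies for 1.30 h at r.t.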

A549 [2] = assay: Growth inhibition of human A549 cells at 50 microM measured after 72 hrs by MTT assay; format: functional; conditions: for inhibition of growth at 50 µM: read-out: GI
How it was run: (§2)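 A549, Caco-2 and SF268 cells were grown in DMEM (4.5 g/L glucose) with 10% heat-inactivated FBS and pen-strep at 37 °C, 5% CO2. After 24 h, medium was replaced with compound at 10, 25, 35, 50 or 75 μM (final 0.5% DMSO; vehicle controls) for 72 h. MTT (0.25 mg/mL final) was added for 3 h, formazan was dissolved in DMSO, and A570 minus A690 was read. Triplicate wells per condition were normalized to DMSO control as 100%; IC50 was taken from dose-response curves over ≥3 experiments.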

SF-268 = assay: Growth inhibition of human SF-268 cells upto 75 microM measured after 72 hrs by MTT assay; format: functional, cell-based; how it was run: as §2
A549 [3] = assay: Antitumor activity against human A549 cells assessed as decrease in STAT3 mRNA expression measured at 50 microM by RT-PCR analysis; format: functional, cell-based
How it was run: (§3)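 A549 cells were treated with 50 μM compound alongside DMSO controls. mRNA levels were measured by quantitative real-time RT-PCR and expressed relative to the DMSO control.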

A549 [4] = assay: Down regulation of […] protein expression in human A549 cells measured at 50 uM by Western blot analysis; format: functional, cell-based; how it was run: as §1
A549 [5] = assay: Growth inhibition of human A549 cells measured after 72 hrs by MTT assay; format: functional, cell-based; conditions: A549, 72 h; how it was run: as §2
Caco-2 = assay: Growth inhibition of human Caco-2 cells up to 75 uM measured after 72 hrs by MTT assay; format: functional, cell-based; how it was run: as §2
A549 [6] = assay: Antitumor activity against human A549 cells assessed as decrease in c-myc mRNA expression measured at 50 microM by RT-PCR analysis; format: functional, cell-based; how it was run: as §3
HUVEC = assay: Growth inhibition of HUVEC cells upto 75 microM measured after 72 hrs by MTT assay; format: cell-based; conditions: human

Sequence of Signal transducer and activator of transcription 3 (Homo sapiens) (P40763 whole entry): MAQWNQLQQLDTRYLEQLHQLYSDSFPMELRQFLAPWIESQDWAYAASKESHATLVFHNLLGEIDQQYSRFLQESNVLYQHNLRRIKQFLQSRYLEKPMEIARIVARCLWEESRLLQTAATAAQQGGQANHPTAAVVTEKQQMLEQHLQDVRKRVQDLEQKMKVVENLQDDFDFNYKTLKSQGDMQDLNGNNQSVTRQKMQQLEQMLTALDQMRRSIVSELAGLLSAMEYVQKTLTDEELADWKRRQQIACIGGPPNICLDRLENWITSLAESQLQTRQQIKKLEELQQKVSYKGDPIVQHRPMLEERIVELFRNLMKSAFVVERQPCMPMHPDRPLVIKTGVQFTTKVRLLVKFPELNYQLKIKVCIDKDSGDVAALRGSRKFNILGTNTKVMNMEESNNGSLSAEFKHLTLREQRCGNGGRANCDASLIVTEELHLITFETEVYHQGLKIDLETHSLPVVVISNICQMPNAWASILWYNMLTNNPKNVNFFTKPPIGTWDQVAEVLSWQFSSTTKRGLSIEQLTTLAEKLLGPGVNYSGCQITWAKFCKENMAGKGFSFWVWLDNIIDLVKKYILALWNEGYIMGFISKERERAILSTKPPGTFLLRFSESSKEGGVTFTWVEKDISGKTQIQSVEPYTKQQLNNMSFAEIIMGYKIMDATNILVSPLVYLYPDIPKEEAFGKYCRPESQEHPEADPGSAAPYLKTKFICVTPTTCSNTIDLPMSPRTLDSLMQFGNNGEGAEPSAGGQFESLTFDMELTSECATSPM

| SMILES | inhibition [1] | inhibition of growth at 50 µM (A549 [2]) | growth inhibition (GI) (SF-268) | Activity (A549 [3]) | Activity (A549 [4]) | IC50 (A549 [5]) | growth inhibition (GI) (Caco-2) | Activity (A549 [6]) | Activity (HUVEC) | growth inhibition (GI) (A549 [2]) |
| --- | --- | --- | --- | --- | --- | --- | --- | --- | --- | --- |
| CCCCCCCCCCCC(=O)CCCCCC(=O)O | Active | > 50% | inactive | Active | Active | 28 µM | inactive | Active | – | – |
| CCCCCCCCCC(O)CCCCCCCC(=O)O (stereo not drawn) | – | > 50% | – | – | – | – | – | – | – | – |
| CCCCCCCCCCC(=O)CCCCCCC(=O)O | – | > 50% | inactive | – | – | 37 µM | inactive | – | – | – |
| CCCCCCCCCCC[C@@H](O)CCCCCC(=O)O | – | > 50% | – | – | – | – | – | – | Non-Toxic | – |
| CCCCCCCCCCCCCCCCCC(=O)O | – | – | – | – | – | – | – | – | – | inactive |
| CCCCCCCCCCCCCC(=O)CCCC(=O)O | – | > 50% | – | – | – | 49 µM | – | – | – | – |
| CCCCCCCCCCCCC(=O)CCCCC(=O)O | Active | > 50% | inactive | Active | Active | 26 µM | inactive | Active | Non-Toxic | – |
| CCCCCCCCCCCCCCCC(=O)O | – | – | – | – | – | – | – | – | – | inactive |

Reference: ChEMBL document CHEMBL5055625, “Saturated Oxo Fatty Acids (SOFAs): A Previously Unrecognized Class of Endogenous Bioactive Lipids Exhibiting a Cell Growth Inhibitory Activity” (J Med Chem, 2021)
